{"data": "Published values from different studies", "MAL12": "Alpha-glucosidase MAL12 (MAL12, Saccharomyces cerevisiae S288c, UniProt P53341)", "rep main protease": "Replicase polyprotein 1ab, main protease (rep, Severe acute respiratory syndrome coronavirus 2, UniProt P0DTD1)", "ADRA1A": "Alpha-1A adrenergic receptor (ADRA1A, Homo sapiens, UniProt P35348)", "note": "Compare with care: the assays were run in different laboratories."}
{"Compound": "CN1C(=O)/C(=N\\Nc2ncc(-c3cc4ccccc4oc3=O)s2)c2cc(Cl)ccc21", "target": "MAL12", "assay": "enzyme activity, inhibitor, absorbance", "conditions": "100 µM", "endpoint": "inhibition", "result": "48.3%"}
{"Compound": "O=c1c(O)c(-c2ccc(O)cc2)oc2c(O)c(O)cc(O)c12", "target": "rep main protease", "assay": "enzyme activity, inhibitor", "endpoint": "kinact", "result": "0.000152 s⁻¹"}
{"Compound": "COc1cc(O)c2c(=O)cc(-c3ccccc3)oc2c1", "target": "rep main protease", "assay": "enzyme activity, inhibitor", "conditions": "10 µM", "endpoint": "inhibition", "result": "2.12%"}
{"Compound": "[2H]c1c([2H])c([C@]2([2H])CCCN2C(=O)C(C)(C)Oc2ccc3cn[nH]c3c2)c([2H])c([2H])c1C([2H])([2H])[2H]", "target": "Focal adhesion kinase 1 (PTK2, Homo sapiens, UniProt Q05397)", "assay": "binding, competition with immobilised ligand", "conditions": "1 µM", "endpoint": "remaining binding", "result": "75%"}
{"Compound": "O=C(O[C@@H]1Cc2c(O)cc(O)cc2O[C@@H]1c1ccc(O)c(O)c1)c1cc(O)c(O)c(O)c1", "target": "rep main protease", "assay": "enzyme activity, inhibitor", "endpoint": "kinact/KI", "result": "9.76 M⁻¹ s⁻¹"}
{"Compound": "c1cncc([C@@H]2CCCN2)c1", "target": "ADRA1A", "assay": "ligand displacement", "conditions": "50 µM", "endpoint": "inhibition", "result": "-8.12%"}
{"Compound": "O=C(O)c1cc(O)c(O)c(O)c1", "target": "rep main protease", "assay": "enzyme activity, inhibitor", "endpoint": "kinact", "result": "0.00079 s⁻¹"}
{"Compound": "COc1cc2c3c(c1OC)-c1c(cccc1OC)CC3N(C)CC2 (racemic)", "target": "ADRA1A", "assay": "ligand displacement, radioligand", "conditions": "10 µM", "endpoint": "inhibition", "result": "65%"}
{"Compound": "CN1C(=S)N(c2ccccc2)C(=O)/C1=C1/C(=O)N(C)c2ccc(Cl)cc21", "target": "MAL12", "assay": "enzyme activity, inhibitor, absorbance", "conditions": "200 µM", "endpoint": "inhibition", "result": "54.2%"}
{"Compound": "CN1CCC[C@H]1c1cccnc1", "target": "ADRA1A", "assay": "ligand displacement", "conditions": "50 µM", "endpoint": "inhibition", "result": "-6.17%"}
{"Compound": "COc1cc2cc3c4c(cc(OC)c(OC)c4c2cc1OC)CCN3C", "target": "ADRA1A", "assay": "ligand displacement, radioligand", "conditions": "10 µM", "endpoint": "inhibition", "result": "19%"}
{"Compound": "COc1cc(O)c2c(c1)O[C@H](c1ccccc1)CC2=O", "target": "rep main protease", "assay": "enzyme activity, inhibitor", "conditions": "100 µM", "endpoint": "inhibition", "result": "7.82%"}
{"Compound": "CCc1ccc(N2C(=O)/C(=C3/C(=O)N(C)c4ccc(Cl)cc43)NC2=S)cc1", "target": "MAL12", "assay": "enzyme activity, inhibitor, absorbance", "conditions": "200 µM", "endpoint": "inhibition", "result": "62.1%"}
{"Compound": "CC(C)CC(=O)OC[C@H]1O[C@@](C#N)(c2ccc3c(N)ncnn23)[C@H](O)[C@@H]1O", "target": "Histamine H2 receptor (HRH2, Homo sapiens, UniProt P25021)", "assay": "cell-free assay", "conditions": "20 µM", "endpoint": "inhibition", "result": "3%"}
{"Compound": "C[C@H]1O[C@H](O[C@H]2[C@H](O)[C@@H](O)[C@@H](O[C@H]3[C@H](O)[C@@H](O)C(O)O[C@@H]3CO)O[C@@H]2CO)[C@H](O)[C@@H](O)[C@@H]1N[C@H]1C=C(CO)[C@@H](O)[C@H](O)[C@H]1O (some centres unmarked)", "target": "MAL12", "assay": "enzyme activity, inhibitor, absorbance", "conditions": "774.5 µM", "endpoint": "inhibition", "result": "63.9%"}
{"Compound": "COc1cc2c(cc1OC)-c1c(OC)c(OC)cc3c1[C@H](C2)N(C)CC3 (racemic)", "target": "ADRA1A", "assay": "ligand displacement, radioligand", "conditions": "10 µM", "endpoint": "inhibition", "result": "69%"}
{"Compound": "COc1ccc(-c2cc(=O)c3c(O)cc(OC)cc3o2)cc1", "target": "rep main protease", "assay": "enzyme activity, inhibitor", "conditions": "10 µM", "endpoint": "inhibition", "result": "3.99%"}
